Columns and labels:
[1] = Lipophilicity, log D of the compound by chromatography; type: physicochemical
[2] = Oral bioavailability in Sprague-Dawley rat at 4 mg/kg; type: ADME, organism-based; conditions: in vivo
How it was run: (§1)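 IV parameters were taken from a 1 mg/kg dose given as a 30 min infusion.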

[3] = Drug uptake in bovine lung relative to plasma level; type: ADME, Bos taurus; conditions: cattle
[4] = Volume of distribution at steady state in cynomolgus monkey; type: ADME, organism-based, Macaca fascicularis; conditions: in vivo, read-out: Vdss
[5] = Terminal half life in po dosed human; type: ADME, organism-based; conditions: in vivo, read-out: beta t1/2 (converted)
[6] = Terminal half life in po dosed Sprague-Dawley rat; type: ADME, organism-based; conditions: in vivo, read-out: beta t1/2 (converted)
[7] = Volume of distribution at steady state in beagle dog; type: ADME, organism-based, Canis lupus familiaris; conditions: in vivo, read-out: Vdss
[8] = Oral bioavailability in cynomolgus monkey at 4 mg/kg; type: ADME, organism-based, Macaca fascicularis; conditions: in vivo
[9] = Clearance in beagle dog at 1 mg/kg, iv administered as infusion over 30 mins; type: ADME, organism-based, Canis lupus familiaris; design: dose 1 mg/kg, route intravenous; conditions: in vivo
[10] = system: Plasma; assay: Drug uptake in epithelial lining fluid of Sprague-Dawley rat at 1 mg/kg, iv relative to plasma level; type: ADME, organism-based; design: dose 1 mg/kg, route intravenous; conditions: in vivo
[11] = Ratio of AUC (0 to 12 hrs) in lung to AUC (0 to 12 hrs) in plasma of Sprague-Dawley rat at 1 mg/kg, iv; type: ADME, organism-based; design: dose 1 mg/kg, route intravenous
[12] = Clearance in cynomolgus monkey at 1 mg/kg, iv administered as infusion over 30 mins; type: ADME, organism-based, Macaca fascicularis; design: dose 1 mg/kg, route intravenous; conditions: in vivo
[13] = Terminal half life in po dosed beagle dog; type: ADME, organism-based, Canis lupus familiaris; conditions: in vivo, read-out: beta t1/2 (converted)
[14] = Terminal half life in po dosed cynomolgus monkey; type: ADME, organism-based, Macaca fascicularis; conditions: in vivo, read-out: beta t1/2 (converted)
[15] = Clearance in Sprague-Dawley rat at 1 mg/kg, iv administered as infusion over 30 mins; type: ADME, organism-based; design: dose 1 mg/kg, route intravenous; conditions: in vivo; how it was run: as §1
[16] = system: Plasma; assay: Drug uptake in dog lung relative to plasma level; type: ADME, Canis lupus familiaris
[17] = Oral bioavailability in beagle dog at 4 mg/kg; type: ADME, organism-based, Canis lupus familiaris; conditions: in vivo
[18] = system: Lung; assay: Drug uptake in lung tissue of Sprague-Dawley rat at 1 mg/kg, iv relative to plasma level; type: ADME, organism-based; design: dose 1 mg/kg, route intravenous; conditions: in vivo
[19] = Ratio of AUC (0 to 12 hrs) in epithelial lining fluid to AUC (0 to 12 hrs) in plasma of Sprague-Dawley rat at 1 mg/kg, iv; type: ADME, organism-based; design: dose 1 mg/kg, route intravenous
[20] = Volume of distribution at steady state in Sprague-Dawley rat; type: ADME, organism-based; conditions: in vivo, read-out: Vdss

Row | Structure (SMILES) | chromatographic logD [1] | other results
1 | Cc1cn2nc([C@@H]3CCCCN3C(=O)c3ccccc3NS(C)(=O)=O)cc2nc1C | 3 | bioavailability [2]: 18%
2 | CNc1c(C)c(C)nc2cc([C@@H]3CCCCN3C(=O)c3ccccc3NS(C)(=O)=O)nn12 | 2.6 | –
3 | Cc1ccc(NS(C)(=O)=O)c(C(=O)N2CCCC[C@H]2c2cc3nc(C)c(C)cn3n2)c1 | 3.1 | bioavailability [2]: 86%
4 | Cc1ccc(NS(C)(=O)=O)c(C(=O)N2CCCC[C@H]2c2cc3nc(C)cc(C)n3n2)c1 | 2.7 | –
5 | Cc1ccc(NS(C)(=O)=O)c(C(=O)N2CCCC[C@H]2c2cc3nc(C4CC4)cc(C)n3n2)c1 | 3.5 | bioavailability [2]: 42%
6 | Cc1ccc(NS(C)(=O)=O)c(C(=O)N2CCCC[C@H]2c2cc3nc(C4CC4)c(C)cn3n2)c1 | 4.1 | –
7 | Cc1ccc(NS(C)(=O)=O)c(C(=O)N2CCCC[C@H]2c2cc3nc(C4CC4)ccn3n2)c1 | 3.7 | –
8 | Cc1cn2nc([C@@H]3CCCCN3C(=O)c3cc(Cl)ccc3NS(C)(=O)=O)cc2nc1N1CCC1 | 3.8 | –
9 | Cc1cn2nc([C@@H]3CCCCN3C(=O)c3cc(Cl)ccc3NS(C)(=O)=O)cc2nc1N1CC(F)C1 | 3.7 | –
10 | Cc1cn2nc([C@@H]3CCCCN3C(=O)c3cc(Cl)ccc3NS(C)(=O)=O)cc2nc1N1CC(C#N)C1 | 3.3 | –
11 | Cc1cn2nc([C@@H]3CCCCN3C(=O)c3cc(Cl)ccc3NS(C)(=O)=O)cc2nc1N1CC(O)C1 | 2.7 | bioavailability [2]: 42%
12 | Cc1cn2nc([C@@H]3CCCCN3C(=O)c3cc(Cl)ccc3NS(C)(=O)=O)cc2nc1N1CC(N)C1 | 2.1 | bioavailability [2]: 67%
13 | Cc1cn2nc([C@@H]3CCCCN3C(=O)c3cc(Cl)ccc3NS(C)(=O)=O)cc2nc1N1CCCC1 | 4.4 | –
14 | Cc1cn2nc([C@@H]3CCCCN3C(=O)c3cc(Cl)ccc3NS(C)(=O)=O)cc2nc1N1CCC(F)(F)C1 | 4.2 | –
15 | Cc1cn2nc([C@@H]3CCCCN3C(=O)c3cc(Cl)ccc3NS(C)(=O)=O)cc2nc1N1CC[C@@H](C#N)C1 | 3.7 | –
16 | Cc1cn2nc([C@@H]3CCCCN3C(=O)c3cc(Cl)ccc3NS(C)(=O)=O)cc2nc1N1CC[C@H](C#N)C1 | 3.6 | –
17 | Cc1cn2nc([C@@H]3CCCCN3C(=O)c3cc(Cl)ccc3NS(C)(=O)=O)cc2nc1N1CC[C@@H](O)C1 | 2.8 | bioavailability [2]: 71%
18 | Cc1cn2nc([C@@H]3CCCCN3C(=O)c3cc(Cl)ccc3NS(C)(=O)=O)cc2nc1N1CC[C@H](O)C1 | 2.9 | –
19 | Cc1cn2nc([C@@H]3CCCCN3C(=O)c3cc(Cl)ccc3NS(C)(=O)=O)cc2nc1N1CC[C@@H](N)C1 | 2 | –
20 | Cc1cn2nc([C@@H]3CCCCN3C(=O)c3cc(Cl)ccc3NS(C)(=O)=O)cc2nc1N1CC[C@H](N)C1 [PRESATOVIR] | 2 | Drug uptake [3]: Active; Vd [4]: 4.95 L/kg; half-life [5]: 35 h; half-life [6]: 3.4 h; Vd [7]: 2.91 L/kg; bioavailability [8]: 60%; clearance [9]: 3.83 mL/min/kg; Drug uptake [10]: Not Active; Kp [11]: 26; clearance [12]: 6 mL/min/kg; half-life [13]: 8.9 h; half-life [14]: 10 h; clearance [15]: 32.2 mL/min/kg; Drug uptake [16]: Active; bioavailability [17]: 130%; bioavailability [2]: 46%; Drug uptake [18]: Not Active; Kp [19]: 10; Vd [20]: 9.75 L/kg

Further lines, with some results ahead:

Row | chromatographic logD [1] | Structure (SMILES) | other results
21 | 1.9 | Cc1[nH]c2cc([C@@H]3CCCCN3C(=O)c3cc(Cl)ccc3NS(C)(=O)=O)nn2c(=O)c1C | –
22 | 1.3 | Cc1[nH]c2cc([C@@H]3CCCCN3C(=O)c3ccccc3NS(C)(=O)=O)nn2c(=O)c1C | bioavailability [2]: 1.5%
23 | 1.4 | Cc1[nH]c2cc([C@@H]3CCCCN3C(=O)c3ccccc3)nn2c(=O)c1C | –
24 | 1.1 | Cc1[nH]c2cc([C@@H]3CCCCN3C(=O)c3ccccc3O)nn2c(=O)c1C | –
25 | 1.4 | Cc1[nH]c2cc([C@@H]3CCCCN3C(=O)c3ccccc3N)nn2c(=O)c1C | –
26 | 0.88 | CC(=O)Nc1ccccc1C(=O)N1CCCC[C@H]1c1cc2[nH]c(C)c(C)c(=O)n2n1 | –
27 | 1.3 | COC(=O)Nc1ccccc1C(=O)N1CCCC[C@H]1c1cc2[nH]c(C)c(C)c(=O)n2n1 | –
28 | 1.6 | Cc1[nH]c2cc([C@@H]3CCCCN3C(=O)c3ccccc3NS(=O)(=O)C3CC3)nn2c(=O)c1C | –
29 | 1.1 | Cc1[nH]c2cc([C@@H]3CCCCN3C(=O)c3ccccc3N(C)S(C)(=O)=O)nn2c(=O)c1C | –
30 | 1.3 | Cc1[nH]c2cc([C@@H]3CCCCN3C(=O)c3cccc(F)c3NS(C)(=O)=O)nn2c(=O)c1C | –
31 | 1.5 | Cc1[nH]c2cc([C@@H]3CCCCN3C(=O)c3ccc(F)cc3NS(C)(=O)=O)nn2c(=O)c1C | –
32 | 1.4 | Cc1[nH]c2cc([C@@H]3CCCCN3C(=O)c3cc(F)ccc3NS(C)(=O)=O)nn2c(=O)c1C | –
33 | 1.7 | Cc1ccc(NS(C)(=O)=O)c(C(=O)N2CCCC[C@H]2c2cc3[nH]c(C)c(C)c(=O)n3n2)c1 | –
34 | 1.9 | Cc1[nH]c2cc([C@@H]3CCCCN3C(=O)c3cc(C(F)(F)F)ccc3NS(C)(=O)=O)nn2c(=O)c1C | –
35 | 2 | Cc1[nH]c2cc([C@@H]3CCCCN3C(=O)c3cc(Br)ccc3NS(C)(=O)=O)nn2c(=O)c1C | –
36 | 2.6 | Cc1[nH]c2cc([C@@H]3CCCCN3C(=O)c3cc(-c4ccccc4)ccc3NS(C)(=O)=O)nn2c(=O)c1C | –
37 | 1.8 | Cc1[nH]c2cc([C@@H]3CCCCN3C(=O)c3c(Cl)cccc3NS(C)(=O)=O)nn2c(=O)c1C | –
38 | 2.7 | Cc1nc2cc([C@@H]3CCCCN3C(=O)c3ccccc3NS(C)(=O)=O)nn2c(C)c1C | –
39 | 3.1 | Cc1ccc(NS(C)(=O)=O)c(C(=O)N2CCCC[C@H]2c2cc3nc(C)c(C)c(C)n3n2)c1 | bioavailability [2]: 26%
40 | 2.8 | CNc1c(C)c(C)nc2cc([C@@H]3CCCCN3C(=O)c3cc(C)ccc3NS(C)(=O)=O)nn12 | –
